Measurements as given in ChEMBL document CHEMBL3580642, “Cytotoxic Bryostatin Derivatives from the South China Sea Bryozoan Bugula neritina” (J Nat Prod, 2015).
The source made the active and inactive calls. No cut-off for these calls is given here.

Key:
[1] = tested on: K562; assay: Cytotoxicity against human K562 cells assessed as reduction in cell viability incubated for 72 hrs by MTT method; type: functional, cell-based; settings: K562, 72 h
Summary of the method: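 Cells were grown in RPMI-1640 or DMEM with 10% FBS at 37 °C, humidified 5% CO2. Adherent cells attached for 12 h before dosing, and suspension cells were seeded at 1 × 10^5 cells/mL. […] MTT read-out used DMSO solubilisation and OD 490 nm. IC50 came from mean OD versus concentration curves.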

[2] = tested on: U-937; assay: Cytotoxicity against human U937 cells assessed as reduction in cell viability incubated for 72 hrs by MTT method; type: functional, cell-based; settings: U-937, 72 h
[3] = tested on: SGC-7901; assay: Cytotoxicity against human SGC7901 cells assessed as reduction in cell viability at 20 ug/ml incubated for 72 hrs by MTT method; type: functional, cell-based
Summary of the method: (§1)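 Cultures were kept in RPMI-1640 or DMEM with 10% FBS at 37 °C, 5% CO2. Adherent cells were dosed after 12 h attachment, and suspension cells were seeded at 1 × 10^5 cells/mL. Triplicate 72 h exposure was followed by MTT, DMSO solubilisation and OD 490 nm. Activity was scored at a concentration of 20 μg/mL.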

[4] = tested on: HeLa; assay: Cytotoxicity against human HeLa cells assessed as reduction in cell viability at 20 ug/ml incubated for 72 hrs by MTT method; type: functional, cell-based; summary of the method: as §1
[5] = tested on: HeLa; assay: Cytotoxicity against human HeLa cells assessed as reduction in cell viability incubated for 72 hrs by MTT method
[6] = Cytotoxicity against human SGC7901 cells assessed as reduction in cell viability incubated for 72 hrs by MTT method; settings: SGC-7901, 72 h
[7] = tested on: U-937; assay: Cytotoxicity against human U937 cells assessed as reduction in cell viability at 20 ug/ml incubated for 72 hrs by MTT method; type: functional, cell-based; summary of the method: as §1
[8] = tested on: K562; assay: Cytotoxicity against human K562 cells assessed as reduction in cell viability at 20 ug/ml incubated for 72 hrs by MTT method; type: functional, cell-based; summary of the method: as §1

Structure (SMILES)	IC50 [1]	IC50 [2]	inhibition [3]	inhibition [4]	IC50 [5]	IC50 [6]	inhibition [7]	inhibition [8]
CCCC(=O)O[C@H]1/C(=C/C(=O)OC)C[C@H]2C[C@H]([C@@H](C)O)OC(=O)C[C@H](O)C[C@@H]3C[C@H](OC(=O)C(C)(C)C)C(C)(C)[C@](O)(C[C@@H]4C/C(=C/C(=O)OC)C[C@H](/C=C/[C@H](C)[C@]1(O)O2)O4)O3	9900 nM	7700 nM	inactive	inactive				
COc1cccc2c1C(=O)c1c(O)c3c(c(O)c1C2=O)C[C@@](O)(C(=O)CO)C[C@@H]3O[C@H]1C[C@H](N)[C@H](O)[C@H](C)O1 [DOXORUBICIN]	200 nM				100 nM	200 nM		
CCCC(=O)O[C@H]1/C(=C/C(=O)OC)C[C@H]2C[C@H]([C@@H](C)O)OC(=O)C[C@H](O)C[C@@H]3C[C@H](OC(=O)C(C)(C)C)C(C)(C)[C@](OC)(C[C@@H]4C/C(=C/C(=O)OC)C[C@H](/C=C/C(C)(C)[C@]1(O)O2)O4)O3			inactive	inactive			inactive	inactive
CCCC(=O)O[C@H]1/C(=C/C(=O)OC)C[C@@H]2C[C@H]([C@@H](C)O)OC(=O)C[C@H](O)C[C@@H]3C[C@H](OC(=O)CC(C)C)C(C)(C)[C@](O)(C[C@@H]4C/C(=C/C(=O)OC)C[C@H](/C=C/C(C)(C)[C@]1(O)O2)O4)O3			inactive	inactive			inactive	inactive
